ChEMBL document CHEMBL4229460, “Design and biological evaluation of novel hybrids of 1, 5-diarylpyrazole and Chrysin for selective COX-2 inhibition” (Bioorg Med Chem, 2018)

Experiments:
B16-F10 = assay: Antiproliferative activity against mouse B16F10 cells after 48 hrs by MTT assay; type: functional, cell-based; settings: B16-F10, 48 h
In short: (§1)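 Cells kept in DMEM with 10% FBS, penicillin/streptomycin, 37 °C, 5% CO₂. Seeded at 5 × 10⁴ cells/well and allowed to adhere 12 h. Exposed to 0, 0.1, 1, 10 and 100 μM (final) for 48 h. Viability read by MTT reduction at OD 570 nm with 630 nm reference. IC50 reported as mean ± SD of three independent experiments.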

[1] = molecular target: Prostaglandin G/H synthase 1 (Homo sapiens, UniProt P23219); assay: Inhibition of COX1 (unknown origin) using arachidonic acid as substrate pretreated for 10 mins followed by substrate addition and measured after 2 mins by ELISA; type: ADME
Homo sapiens = species: Homo sapiens; assay: Selectivity index, ratio of IC50 for COX1 (unknown origin) to ratio of IC50 for COX2 (unknown origin)
In short: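 Enzyme ELISA kit: COX-1 or COX-2 preincubated with compound at 0, 1, 10 or 100 μM for 10 min at 37 °C in 0.1 M Tris-HCl pH 8.0, 5 mM EDTA, 2 mM phenol, 1 μM heme. Started with 100 μM arachidonic acid for 2 min at 37 °C, stopped with 1 M HCl. PGH₂ reduced by stannous chloride; PGF2α read by enzyme immunoassay at 450 nm. Index taken as the ratio of the COX IC50 values.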

A549 = assay: Antiproliferative activity against human A549 cells after 48 hrs by MTT assay; type: functional, cell-based; settings: A549, 48 h; in short: as §1
[2] = molecular target: T1, Prostaglandin G/H synthase 2 (Homo sapiens, UniProt P35354); assay: Inhibition of COX2 (unknown origin) using arachidonic acid as substrate pretreated for 10 mins followed by substrate addition and measured after 2 mins by ELISA
T1 sequence (P35354 whole entry): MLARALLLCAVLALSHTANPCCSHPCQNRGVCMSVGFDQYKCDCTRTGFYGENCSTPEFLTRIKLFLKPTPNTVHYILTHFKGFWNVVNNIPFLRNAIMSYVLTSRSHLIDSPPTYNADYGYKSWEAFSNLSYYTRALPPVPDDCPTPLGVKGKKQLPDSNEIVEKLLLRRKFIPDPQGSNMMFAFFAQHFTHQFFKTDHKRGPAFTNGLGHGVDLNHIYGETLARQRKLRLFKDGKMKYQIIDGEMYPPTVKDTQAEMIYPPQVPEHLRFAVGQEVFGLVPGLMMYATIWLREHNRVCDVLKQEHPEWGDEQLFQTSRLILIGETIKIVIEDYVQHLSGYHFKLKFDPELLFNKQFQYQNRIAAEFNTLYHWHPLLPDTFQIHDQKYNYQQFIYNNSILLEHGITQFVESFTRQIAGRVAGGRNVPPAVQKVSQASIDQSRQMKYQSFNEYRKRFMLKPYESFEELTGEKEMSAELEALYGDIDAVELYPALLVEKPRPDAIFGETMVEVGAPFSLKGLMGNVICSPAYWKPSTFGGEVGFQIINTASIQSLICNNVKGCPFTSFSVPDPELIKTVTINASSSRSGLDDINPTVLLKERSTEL

MCF7 = assay: Antiproliferative activity against human MCF7 cells after 48 hrs by MTT assay; type: functional, cell-based; settings: MCF7, 48 h
HEK-293T = assay: Cytotoxicity against human 293T cells after 48 hrs by MTT assay; type: cell-based
HeLa = assay: Antiproliferative activity against human HeLa cells after 48 hrs by MTT assay; type: functional, cell-based

Sequence of Prostaglandin G/H synthase 1 (P23219 whole entry): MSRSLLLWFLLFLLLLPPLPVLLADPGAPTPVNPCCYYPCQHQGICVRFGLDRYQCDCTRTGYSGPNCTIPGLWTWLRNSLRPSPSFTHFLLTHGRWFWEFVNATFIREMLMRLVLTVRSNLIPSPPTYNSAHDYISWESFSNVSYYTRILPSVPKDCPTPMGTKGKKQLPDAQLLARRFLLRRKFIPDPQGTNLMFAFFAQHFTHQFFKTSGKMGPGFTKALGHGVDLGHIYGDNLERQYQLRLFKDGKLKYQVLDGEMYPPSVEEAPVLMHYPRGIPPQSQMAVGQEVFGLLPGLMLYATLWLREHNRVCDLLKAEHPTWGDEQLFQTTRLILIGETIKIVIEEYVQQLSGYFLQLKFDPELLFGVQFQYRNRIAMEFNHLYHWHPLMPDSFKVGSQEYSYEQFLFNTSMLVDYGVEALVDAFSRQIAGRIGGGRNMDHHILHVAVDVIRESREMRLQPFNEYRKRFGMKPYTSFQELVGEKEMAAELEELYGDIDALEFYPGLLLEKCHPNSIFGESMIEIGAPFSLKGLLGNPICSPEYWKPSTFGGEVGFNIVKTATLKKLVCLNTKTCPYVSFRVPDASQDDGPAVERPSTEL

Compound	IC50 (B16-F10) [µM]	IC50 [1] [µM]	Ratio IC50 (Homo sapiens)	IC50 (A549) [µM]	IC50 [2] [µM]	IC50 (MCF7) [µM]	IC50 (HEK-293T) [µM]	IC50 (HeLa) [µM]
O=C(COc1cc(O)c2c(=O)cc(-c3ccccc3)oc2c1)OCc1cc(-c2ccc([N+](=O)[O-])cc2)n(-c2ccccc2)n1	15.6	42	25.3	17	1.66	22.2	192	2.04
COc1ccc(-c2cc(COC(=O)COc3cc(O)c4c(=O)cc(-c5ccccc5)oc4c3)nn2-c2ccc(Cl)cc2)cc1	12.4	46.4	132	12.7	0.35	> 100	290	5.65
COc1cccc(-c2cc(COC(=O)COc3cc(O)c4c(=O)cc(-c5ccccc5)oc4c3)nn2-c2ccccc2)c1	6.92	25.5	21	13.6	1.21	5.12	317	13.6
O=C(COc1cc(O)c2c(=O)cc(-c3ccccc3)oc2c1)OCc1cc(-c2ccc(Cl)c(Cl)c2)n(-c2ccc(Cl)cc2)n1	6.08	33.1	3.86	3.62	8.58	12.1	268	4.72
O=C(COc1cc(O)c2c(=O)cc(-c3ccccc3)oc2c1)OCc1cc(-c2ccc(Cl)cc2)n(-c2ccccc2)n1	15.6	> 50	> 35	> 100	1.41	47	227	1.65
COc1ccc(-c2cc(COC(=O)COc3cc(O)c4c(=O)cc(-c5ccccc5)oc4c3)nn2-c2ccccc2)cc1	1.76	41.3	75.9	10.6	0.54	7.1	257	2.72
Cc1ccc(-n2nc(COC(=O)COc3cc(O)c4c(=O)cc(-c5ccccc5)oc4c3)cc2-c2ccc(Br)cc2)cc1	32.1	39.5	36.5	22.7	1.08	2.96	278	24.7
Cc1cccc(-c2cc(COC(=O)COc3cc(O)c4c(=O)cc(-c5ccccc5)oc4c3)nn2-c2ccc(Cl)cc2)c1	4.95	27.6	15.6	32.1	1.77	23.4	162	4.06
Cc1ccc(-c2cc(C(F)(F)F)nn2-c2ccc(S(N)(=O)=O)cc2)cc1 [CELECOXIB]	19.2	–	–	16.1	–	26.8	225	15.7
Cc1ccc(-n2nc(COC(=O)COc3cc(O)c4c(=O)cc(-c5ccccc5)oc4c3)cc2-c2ccc(C(F)(F)F)cc2)cc1	7.44	29.7	5.92	5.07	5.02	6.21	212	4.32
Cc1ccc(-n2nc(COC(=O)COc3cc(O)c4c(=O)cc(-c5ccccc5)oc4c3)cc2-c2ccc(Cl)c(Cl)c2)cc1	7.61	27.9	5.56	> 100	5.02	22.2	273	6.06
Cc1ccc(-n2nc(COC(=O)COc3cc(O)c4c(=O)cc(-c5ccccc5)oc4c3)cc2-c2cccc(Cl)c2)cc1	3.85	49.6	10.3	8.17	4.8	22	161	25.5
O=C(COc1cc(O)c2c(=O)cc(-c3ccccc3)oc2c1)OCc1cc(-c2cccc(C(F)(F)F)c2)n(-c2ccccc2)n1	6.53	41.1	8.58	6.68	4.79	8.01	271	4.33
O=C(COc1cc(O)c2c(=O)cc(-c3ccccc3)oc2c1)OCc1cc(-c2ccccc2)n(-c2ccccc2)n1	1.57	32.9	13.1	3.23	2.2	3.47	173	2.41
O=C(COc1cc(O)c2c(=O)cc(-c3ccccc3)oc2c1)OCc1cc(-c2cccc([N+](=O)[O-])c2)n(-c2ccccc2)n1	21.7	33.8	5.68	> 100	5.94	12.6	348	30.9
O=C(COc1cc(O)c2c(=O)cc(-c3ccccc3)oc2c1)OCc1cc(-c2ccc(Cl)c(Cl)c2)n(-c2ccccc2)n1	6.44	> 50	> 7	5.52	6.83	3.29	233	6.28
O=C(COc1cc(O)c2c(=O)cc(-c3ccccc3)oc2c1)OCc1cc(-c2cccc(F)c2)n(-c2ccccc2)n1	10.8	43.2	12.2	40.2	3.53	9.02	197	2.81
Cc1ccc(-n2nc(COC(=O)COc3cc(O)c4c(=O)cc(-c5ccccc5)oc4c3)cc2-c2ccc(F)cc2)cc1	65.8	30.2	10.6	4.62	2.84	17.8	265	> 100
O=C(COc1cc(O)c2c(=O)cc(-c3ccccc3)oc2c1)OCc1cc(-c2ccc(C(F)(F)F)cc2)n(-c2ccccc2)n1	9.85	32.9	7.61	8.02	4.33	11	162	6.61
Cc1ccc(-c2cc(COC(=O)COc3cc(O)c4c(=O)cc(-c5ccccc5)oc4c3)nn2-c2ccc(Cl)cc2)cc1	17.6	40.9	28.4	4.69	1.44	7.86	222	12.4
Cc1cccc(-c2cc(COC(=O)COc3cc(O)c4c(=O)cc(-c5ccccc5)oc4c3)nn2-c2ccccc2)c1	2.85	39.1	28.7	> 100	1.36	10.8	316	1.95
Cc1ccc(-n2nc(COC(=O)COc3cc(O)c4c(=O)cc(-c5ccccc5)oc4c3)cc2-c2ccc(Cl)cc2)cc1	20.8	> 50	> 23	3.68	2.12	> 100	299	2.67
O=C(COc1cc(O)c2c(=O)cc(-c3ccccc3)oc2c1)OCc1cc(-c2ccc(Br)cc2)n(-c2ccccc2)n1	> 100	43.2	20.4	3.58	2.12	8.48	316	6.67
O=C(COc1cc(O)c2c(=O)cc(-c3ccccc3)oc2c1)OCc1cc(-c2cccc(Cl)c2)n(-c2ccc(Cl)cc2)n1	5.73	36.8	87.3	4.34	0.422	3.94	272	> 100
O=C(COc1cc(O)c2c(=O)cc(-c3ccccc3)oc2c1)OCc1cc(-c2ccc(F)cc2)n(-c2ccccc2)n1	6.24	> 50	> 20	12	2.54	3.82	187	> 100
O=c1cc(-c2ccccc2)oc2cc(O)cc(O)c12 [CHRYSIN]	17.4	–	–	47.8	–	25.7	319	25.1
